In ChEMBL document CHEMBL1150393, “Evaluation of radiolabeled (hetero)aromatic analogues of N-(2-diethylaminoethyl)-4-iodobenzamide for imaging and targeted radionuclide therapy of melanoma” (J Med Chem, 2008):

Key:
[1] = Partition coefficient, log P in phosphate buffer solution at pH 7.4; format: physicochemical
Procedure, shortened: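 Shake-flask partition: 50 µM [¹²⁵I]-labelled compound in phosphate buffer pH 7.4 was mixed with 2 mL n-octanol. Each phase was γ-counted, P was taken as the octanol/buffer activity ratio, and log P was reported.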

[2] = Biodistribution in uvea of C57BL/6 mouse bearing mouse B16-F0 cells at 0.74 to 0.92 MBq, iv after 24 hrs; format: ADME, organism-based, Uveal tract; conditions: in vivo
Procedure, shortened: (§1)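 [¹²⁵I]-labelled compound given iv by tail vein (0.1 µmol per mouse) to male C57BL6 mice bearing s.c. B16-F0 flank tumours (5 × 10⁵ cells in PBS). Two mice per time point were killed by CO₂, frozen in liquid nitrogen and cut into 40 µm cryosections, eight slices per mouse. Slice radioactivity was read on a multiwire proportional counter, converted to kBq/g and reported as %ID/g.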

[3] = Biodistribution in tumor of C57BL/6 mouse bearing mouse B16-F0 cells at 0.74 to 0.92 MBq, iv after 24 hrs; format: ADME, organism-based, Neoplasm; conditions: in vivo; procedure, shortened: as §1
[4] = Biodistribution in tumor of C57BL/6 mouse bearing mouse B16-F0 cells at 0.74 to 0.92 MBq, iv after 3 hrs; format: ADME, organism-based, Neoplasm; conditions: in vivo; procedure, shortened: as §1
[5] = tested on: Liver; assay: Biodistribution in liver of C57BL/6 mouse bearing mouse B16-F0 cells at 0.74 to 0.92 MBq, iv after 6 hrs; format: ADME, organism-based; conditions: in vivo
Procedure, shortened: (§2)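 Male C57BL6 mice with s.c. left-flank B16-F0 melanoma (5 × 10⁵ cells in PBS). Two mice per time point frozen in liquid nitrogen after CO₂ sacrifice. Eight 40 µm whole-body cryosections per mouse read by multiwire proportional counter. cpm/mm² converted to kBq/g and expressed as %ID/g.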

[6] = Biodistribution in Stomach content of C57BL/6 mouse bearing mouse B16-F0 cells at 0.74 to 0.92 MBq, iv after 1 hr; format: ADME, organism-based; conditions: in vivo; procedure, shortened: as §2
[7] = tested on: Spleen; assay: Biodistribution in spleen of C57BL/6 mouse bearing mouse B16-F0 cells at 0.74 to 0.92 MBq, iv after 3 hrs; format: ADME, organism-based; conditions: in vivo; procedure, shortened: as §1
[8] = Biodistribution in tumor of C57BL/6 mouse bearing mouse B16-F0 cells at 0.74 to 0.92 MBq, iv after 6 hrs; format: ADME, organism-based, Neoplasm; conditions: in vivo; procedure, shortened: as §1
[9] = tested on: Pancreas; assay: Biodistribution in pancreas of C57BL/6 mouse bearing mouse B16-F0 cells at 0.74 to 0.92 MBq, iv after 1 hr; format: ADME, organism-based; conditions: in vivo; procedure, shortened: as §2
[10] = tested on: Liver; assay: Biodistribution in liver of C57BL/6 mouse bearing mouse B16-F0 cells at 0.74 to 0.92 MBq, iv after 1 hr; format: ADME, organism-based; conditions: in vivo; procedure, shortened: as §2
[11] = tested on: Muscle tissue; assay: Biodistribution in muscle of C57BL/6 mouse bearing mouse B16-F0 cells at 0.74 to 0.92 MBq, iv after 1 hr; format: ADME, organism-based; conditions: in vivo; procedure, shortened: as §2
[12] = tested on: Blood; assay: Biodistribution in blood of C57BL/6 mouse bearing mouse B16-F0 cells at 0.74 to 0.92 MBq, iv after 6 hrs; format: ADME, organism-based; conditions: in vivo; procedure, shortened: as §2
[13] = Ratio of drug level in tumor to liver of C57BL/6 mouse bearing mouse B16-F0 cells at 0.74 to 0.92 MBq, iv after 3 hrs; format: ADME, organism-based; conditions: in vivo
Procedure, shortened: (§3)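 Tumour and organ radioactive concentrations came from whole-body cryosection counting (40 µm slices, eight per mouse, two mice per time) after tail-vein injection of the [¹²⁵I]-labelled compound (0.1 µmol) into male C57BL6 mice bearing s.c. B16-F0 melanoma. Each value is the ratio of the tumour concentration to the organ concentration.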

[14] = Ratio of drug level in tumor to lung of C57BL/6 mouse bearing mouse B16-F0 cells at 0.74 to 0.92 MBq, iv after 3 hrs; format: ADME, organism-based; conditions: in vivo; procedure, shortened: as §3
[15] = Drug excretion in mouse B16-F0 cells bearing C57BL/6 mouse urine at 0.74 to 0.92 MBq, iv after 72 hrs; format: ADME, organism-based; conditions: in vivo
Procedure, shortened: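 Urine was collected from two B16-F0 tumour-bearing C57BL6 mice for up to 72 h after iv tail-vein injection of the [¹²⁵I]-labelled compound (0.1 µmol). Samples were counted to give cumulative urinary excretion as %ID.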

[16] = Ratio of drug level in tumor to liver of C57BL/6 mouse bearing mouse B16-F0 cells at 0.74 to 0.92 MBq, iv after 1 hr; format: ADME, organism-based; conditions: in vivo; procedure, shortened: as §3
[17] = tested on: Brain; assay: Biodistribution in brain of C57BL/6 mouse bearing mouse B16-F0 cells at 0.74 to 0.92 MBq, iv after 1 hr; format: ADME, organism-based; conditions: in vivo; procedure, shortened: as §2
[18] = tested on: Kidney; assay: Biodistribution in kidney of C57BL/6 mouse bearing mouse B16-F0 cells at 0.74 to 0.92 MBq, iv after 6 hrs; format: ADME, organism-based; conditions: in vivo; procedure, shortened: as §2
[19] = Biodistribution in Stomach content of C57BL/6 mouse bearing mouse B16-F0 cells at 0.74 to 0.92 MBq, iv after 6 hrs; format: ADME, organism-based; conditions: in vivo; procedure, shortened: as §2
[20] = tested on: Thyroid gland; assay: Biodistribution in thyroid of C57BL/6 mouse bearing mouse B16-F0 cells at 0.74 to 0.92 MBq, iv after 24 hrs; format: ADME, organism-based; conditions: in vivo; procedure, shortened: as §1
[21] = Biodistribution in tumor of C57BL/6 mouse bearing mouse B16-F0 cells at 0.74 to 0.92 MBq, iv after 72 hrs; format: ADME, organism-based, Neoplasm; conditions: in vivo; procedure, shortened: as §1
[22] = tested on: Liver; assay: Biodistribution in liver of C57BL/6 mouse bearing mouse B16-F0 cells at 0.74 to 0.92 MBq, iv after 3 hrs; format: ADME, organism-based; conditions: in vivo; procedure, shortened: as §2
[23] = Ratio of drug level in tumor to brain of C57BL/6 mouse bearing mouse B16-F0 cells at 0.74 to 0.92 MBq, iv after 1 hr; format: ADME, organism-based; conditions: in vivo; procedure, shortened: as §3
[24] = Biodistribution in uvea of C57BL/6 mouse bearing mouse B16-F0 cells at 0.74 to 0.92 MBq, iv after 6 hrs; format: ADME, organism-based, Uveal tract; conditions: in vivo; procedure, shortened: as §1
[25] = tested on: Kidney; assay: Biodistribution in kidney of C57BL/6 mouse bearing mouse B16-F0 cells at 0.74 to 0.92 MBq, iv after 3 hrs; format: ADME, organism-based; conditions: in vivo; procedure, shortened: as §2
[26] = tested on: Brain; assay: Biodistribution in brain of C57BL/6 mouse bearing mouse B16-F0 cells at 0.74 to 0.92 MBq, iv after 3 hrs; format: ADME, organism-based; conditions: in vivo; procedure, shortened: as §2
[27] = Biodistribution in intestinal content of C57BL/6 mouse bearing mouse B16-F0 cells at 0.74 to 0.92 MBq, iv after 1 hr; format: ADME, organism-based; conditions: in vivo; procedure, shortened: as §2
[28] = tested on: Lung; assay: Biodistribution in lung of C57BL/6 mouse bearing mouse B16-F0 cells at 0.74 to 0.92 MBq, iv after 1 hr; format: ADME, organism-based; conditions: in vivo; procedure, shortened: as §2
[29] = Ratio of drug level in tumor to lung of C57BL/6 mouse bearing mouse B16-F0 cells at 0.74 to 0.92 MBq, iv after 1 hr; format: ADME, organism-based; conditions: in vivo; procedure, shortened: as §3
[30] = Biodistribution in Stomach content of C57BL/6 mouse bearing mouse B16-F0 cells at 0.74 to 0.92 MBq, iv after 3 hrs; format: ADME, organism-based; conditions: in vivo; procedure, shortened: as §2
[31] = tested on: Spleen; assay: Biodistribution in spleen of C57BL/6 mouse bearing mouse B16-F0 cells at 0.74 to 0.92 MBq, iv after 1 hr; format: ADME, organism-based; conditions: in vivo; procedure, shortened: as §1
[32] = tested on: Muscle tissue; assay: Biodistribution in muscle of C57BL/6 mouse bearing mouse B16-F0 cells at 0.74 to 0.92 MBq, iv after 3 hrs; format: ADME, organism-based; conditions: in vivo; procedure, shortened: as §2

Row | logD [1] | Drug uptake [2] | Drug uptake [3] | Drug uptake [4] | Drug uptake [5] | Drug uptake [6] | Drug uptake [7] | Drug uptake [8] | Drug uptake [9] | Drug uptake [10] | Drug uptake [11] | Drug uptake [12] | Ratio [13] | Ratio [14] | Activity [15] | Ratio [16] | Drug uptake [17] | Drug uptake [18] | Drug uptake [19] | Drug uptake [21] | Compound | also measured
1 | -0.29 | 6.07 % ID/g | 2.7 % ID/g | 9.3 % ID/g | 2.09 % ID/g | 34.8 % ID/g | 2.68 % ID/g | 7 % ID/g | 3.94 % ID/g | 5.14 % ID/g | 1.48 % ID/g | 3.71 % ID/g | 3.08 | 2.34 | 67.3% | 3.01 | 0.64 % ID/g | 3.5 % ID/g | 50.21 % ID/g | 0.9 % ID/g | CCN(CC)CCNC(=O)c1ccc([125I])nc1.Cl.Cl | Drug uptake [20]: 111.3 % ID/g; Drug uptake [22]: 3.01 % ID/g; Ratio [23]: 24.2; Drug uptake [24]: 11.5 % ID/g; Drug uptake [25]: 3.26 % ID/g; Drug uptake [26]: 0.22 % ID/g; Drug uptake [27]: 13.44 % ID/g; Drug uptake [28]: 7.59 % ID/g; Ratio [29]: 2.04; Drug uptake [30]: 42.71 % ID/g; Drug uptake [31]: 5.44 % ID/g
2 | 1.33 | 12.28 % ID/g | 7 % ID/g | 11.4 % ID/g | 2.73 % ID/g | 27.82 % ID/g | 2.59 % ID/g | 9 % ID/g | 10.18 % ID/g | 9.46 % ID/g | 1.92 % ID/g | 1.74 % ID/g | 2.4 | 2.57 | 43.7% | 1.37 | 4.37 % ID/g | 3.07 % ID/g | 10.79 % ID/g | 1.5 % ID/g | CCN(CC)CCNC(=O)c1ccc2cc([125I])ccc2c1.Cl | Drug uptake [32]: 0.83 % ID/g; Drug uptake [22]: 4.75 % ID/g; Ratio [23]: 2.97; Drug uptake [24]: 12.76 % ID/g; Drug uptake [25]: 5.65 % ID/g; Drug uptake [26]: 0.78 % ID/g; Drug uptake [27]: 7.82 % ID/g; Drug uptake [28]: 11.82 % ID/g; Ratio [29]: 1.1; Drug uptake [30]: 24.69 % ID/g; Drug uptake [31]: 9.7 % ID/g
